From ChEMBL document CHEMBL4477203 (J Med Chem, 2016)
Numbered stars: 1 amine (or outer) side, 2 acyl side, 3 side chain; on linkers, the order of the positions; unused ones are H or OH. Bridge positions count the residues as written; N and C are the ends. Peptide text beside a SMILES is read from it. I, II: the chains in the order shown. Suberoyl = O=C(CCCCCCC(=O)[*:2])[*:1]

Key:
[1] = molecular target: T1, Neuropeptide Y receptor type 4 (Homo sapiens, UniProt P50391); assay: Agonist activity at human NPY Y4 receptor expressed in CHO cells co-expressing Gqi5-mtAEQ assessed as induction of calcium mobilization by aequorin luminescence assay; assay type: functional, cell-based
T1 sequence (P50391 whole entry): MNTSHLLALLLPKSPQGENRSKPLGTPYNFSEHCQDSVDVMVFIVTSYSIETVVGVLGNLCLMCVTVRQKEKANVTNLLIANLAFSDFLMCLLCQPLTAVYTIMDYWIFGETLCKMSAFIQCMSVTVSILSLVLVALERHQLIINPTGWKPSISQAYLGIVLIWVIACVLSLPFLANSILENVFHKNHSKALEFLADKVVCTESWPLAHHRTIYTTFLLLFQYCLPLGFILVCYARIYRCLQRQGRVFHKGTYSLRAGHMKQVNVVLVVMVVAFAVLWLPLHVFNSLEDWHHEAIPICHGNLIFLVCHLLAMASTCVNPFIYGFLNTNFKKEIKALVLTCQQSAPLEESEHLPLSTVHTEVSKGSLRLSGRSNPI
Summary of the method: (§1)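 Luminescence was integrated as area under the curve and normalized to the response to 1 µM PP. Data are means ± SEM of at least 3 independent experiments, each run in triplicate.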

[2] = molecular target: T1, Neuropeptide Y receptor type 4; assay: Intrinsic activity at human NPY Y4 receptor expressed in CHO cells co-expressing Gqi5-mtAEQ assessed as induction of calcium mobilization by aequorin luminescence assay relative to pancreatic polypeptide; assay type: functional, cell-based; summary of the method: as §1
[3] = molecular target: T1, Neuropeptide Y receptor type 4; assay: Agonist activity at human NPY Y4 receptor expressed in HEK293 cells co-expressing CRE-Luc gene assessed as inhibition of forskolin stimulated luciferase activity after 4.5 hrs by luminescence assay; assay type: functional, cell-based
Summary of the method: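 HEK293 cells stably co-transfected with a CRE-controlled firefly luciferase reporter and hY4R, tested in phenol-red-free DMEM, pH 7.4. The maximal inhibition by PP was set to 0% activity (α = 1.0). Data are means ± SEM of at least 3 experiments in triplicate.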

[4] = molecular target: T1, Neuropeptide Y receptor type 4; assay: Intrinsic activity at human NPY Y4 receptor expressed in HEK293 cells co-expressing CRE-Luc gene assessed as inhibition of forskolin stimulated luciferase activity after 4.5 hrs by luminescence assay relative to pancreatic polypeptide; assay type: functional, cell-based
Summary of the method: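 HEK293 cells stably co-transfected with a CRE-controlled firefly luciferase reporter and hY4R, tested in phenol-red-free DMEM, pH 7.4. […] The maximal inhibition by PP was set to 0% activity (α = 1.0). Data are means ± SEM of at least 3 experiments in triplicate.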

[5] = molecular target: T2, Neuropeptide Y receptor type 1 (Homo sapiens, UniProt P25929); assay: Displacement of [3H]UR-MK136 from human NPY Y1 receptor expressed in human MCF7 cells by liquid scintillation counting; assay type: cell-based
T2 sequence (P25929 whole entry): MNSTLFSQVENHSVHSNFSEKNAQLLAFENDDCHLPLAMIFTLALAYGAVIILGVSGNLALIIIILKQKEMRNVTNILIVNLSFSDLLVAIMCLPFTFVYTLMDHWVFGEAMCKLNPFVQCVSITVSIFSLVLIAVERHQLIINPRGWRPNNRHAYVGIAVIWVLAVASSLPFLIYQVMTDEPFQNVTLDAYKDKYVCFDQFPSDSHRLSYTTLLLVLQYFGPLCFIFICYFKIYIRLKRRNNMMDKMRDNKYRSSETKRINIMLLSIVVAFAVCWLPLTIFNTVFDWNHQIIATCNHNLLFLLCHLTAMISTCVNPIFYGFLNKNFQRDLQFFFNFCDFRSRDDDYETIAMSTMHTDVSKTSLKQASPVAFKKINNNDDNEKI

[6] = molecular target: T3, Neuropeptide Y receptor type 2 (Homo sapiens, UniProt P49146); assay: Displacement of [3H]propionyl-pNPY from human NPY Y2 receptor expressed in CHO cells co-expressing Gqi5-mtAEQ after 90 mins by liquid scintillation counting; assay type: cell-based
T3 sequence (P49146 whole entry): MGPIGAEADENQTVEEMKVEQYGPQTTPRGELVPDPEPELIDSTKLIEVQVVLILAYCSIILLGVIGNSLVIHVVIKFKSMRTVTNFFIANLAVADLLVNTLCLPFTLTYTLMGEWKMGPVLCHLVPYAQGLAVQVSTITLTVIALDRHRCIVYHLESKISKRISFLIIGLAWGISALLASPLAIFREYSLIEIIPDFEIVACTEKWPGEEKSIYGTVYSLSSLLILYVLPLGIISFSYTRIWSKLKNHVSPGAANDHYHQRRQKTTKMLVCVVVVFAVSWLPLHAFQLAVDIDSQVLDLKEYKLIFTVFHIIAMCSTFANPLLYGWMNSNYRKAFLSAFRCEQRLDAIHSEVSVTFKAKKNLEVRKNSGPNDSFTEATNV
Summary of the method: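 Adherent CHO-hY2R-Gqi5-mtAEQ cells in buffer I with 1% BSA and 0.1 mg/mL bacitracin at 22 °C. […] Incubation was 90 min, followed by two ice-cold washes, lysis and scintillation counting.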

[7] = molecular target: T1, Neuropeptide Y receptor type 4; assay: Displacement of [3H](2R,7R)-10 from human NPY Y4 receptor expressed in CHO cells co-expressing Gqi5-mtAEQ after 90 mins in presence of sodium-free HEPES buffer by liquid scintillation counting; assay type: cell-based
[8] = molecular target: T4, Neuropeptide Y receptor type 5 (Homo sapiens, UniProt Q15761); assay: Displacement of [3H]propionyl-pNPY from human NPY Y5 receptor expressed in human HEC1b cells after 120 mins by liquid scintillation counting; assay type: cell-based
T4 sequence (Q15761 whole entry): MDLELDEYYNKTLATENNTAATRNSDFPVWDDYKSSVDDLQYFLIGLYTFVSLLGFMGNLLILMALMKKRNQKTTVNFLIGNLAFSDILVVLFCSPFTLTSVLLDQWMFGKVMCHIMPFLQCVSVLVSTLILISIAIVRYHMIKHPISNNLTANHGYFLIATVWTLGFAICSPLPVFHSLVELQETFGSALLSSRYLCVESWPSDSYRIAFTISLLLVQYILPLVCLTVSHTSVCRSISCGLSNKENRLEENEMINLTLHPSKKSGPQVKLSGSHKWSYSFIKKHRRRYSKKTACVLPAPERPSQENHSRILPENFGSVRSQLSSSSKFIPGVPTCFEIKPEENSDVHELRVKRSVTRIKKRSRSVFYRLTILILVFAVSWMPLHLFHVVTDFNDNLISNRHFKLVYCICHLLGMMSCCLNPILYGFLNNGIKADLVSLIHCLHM
Summary of the method: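 Adherent HEC-1B-hY5 cells in buffer II with 1% BSA and 0.1 mg/mL bacitracin at 22 °C. […] Incubation was 120 min, followed by ice-cold washes, lysis and scintillation counting.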

[9] = molecular target: T1, Neuropeptide Y receptor type 4; assay: Displacement of [3H](2R,7R)-10 from human NPY Y4 receptor expressed in CHO cells co-expressing Gqi5-mtAEQ after 90 mins in presence of L-15 medium by liquid scintillation counting; assay type: cell-based
[10] = molecular target: T1, Neuropeptide Y receptor type 4; assay: Displacement of [3H]18 from human NPY Y4 receptor expressed in CHO cells co-expressing Gqi5-mtAEQ after 90 mins by liquid scintillation counting; assay type: cell-based; conditions: cho

EC50 [1]	Intrinsic activity [2]	EC50 [3]	Intrinsic activity [4]	Ki [5]	Ki [6]	Ki [7]	Ki [8]	Ki [9]	EC50 ([1]; cho)	EC50 ([3]; hek293)	Ki ([5]; mcf7)	Ki ([6]; cho)	Ki ([7]; cho)	Ki [10]	Compound
49 nM	0.73	86 nM	0.93	720 nM	1700 nM	3.5 nM	280 nM	–	–	–	–	–	–	–	CC(C)C[C@H](NC(=O)[C@H](CCCNC(=N)N)NC(=O)[C@H](Cc1ccc(O)cc1)NC(=O)CCCCCCC(=O)N[C@@H](Cc1ccc(O)cc1)C(=O)N[C@@H](CCCNC(=N)N)C(=O)N[C@@H](CC(C)C)C(=O)N[C@@H](CCCNC(=N)N)C(=O)N[C@@H](Cc1ccc(O)cc1)C(N)=O)C(=O)N[C@@H](CCCNC(=N)N)C(=O)N[C@@H](Cc1ccc(O)cc1)C(N)=O (I: YRLRY-NH2 / II: YRLRY-NH2; linker I:N-II:N via Suberoyl)
290 nM	0.85	160 nM	0.98	1400 nM	> 3000 nM	12 nM	220 nM	–	–	–	–	–	–	–	CC(C)C[C@H](NC(=O)[C@H](C)NC(=O)[C@H](Cc1ccc(O)cc1)NC(=O)CCCCCCC(=O)N[C@@H](Cc1ccc(O)cc1)C(=O)N[C@@H](CCCNC(=N)N)C(=O)N[C@@H](CC(C)C)C(=O)N[C@@H](CCCNC(=N)N)C(=O)N[C@@H](Cc1ccc(O)cc1)C(N)=O)C(=O)N[C@@H](CCCNC(=N)N)C(=O)N[C@@H](Cc1ccc(O)cc1)C(N)=O (I: YALRY-NH2 / II: YRLRY-NH2; linker I:N-II:N via Suberoyl)
310 nM	0.85	150 nM	0.99	1600 nM	> 3000 nM	11 nM	460 nM	–	–	–	–	–	–	–	CC(C)C[C@H](NC(=O)[C@H](CCCNC(=N)N)NC(=O)[C@H](Cc1ccc(O)cc1)NC(=O)CCCCCCC(=O)N[C@@H](Cc1ccc(O)cc1)C(=O)N[C@@H](CCCNC(=N)N)C(=O)N[C@@H](CC(C)C)C(=O)N[C@@H](CCCNC(=N)N)C(=O)N[C@@H](Cc1ccc(O)cc1)C(N)=O)C(=O)N[C@@H](C)C(=O)N[C@@H](Cc1ccc(O)cc1)C(N)=O (I: YRLAY-NH2 / II: YRLRY-NH2; linker I:N-II:N via Suberoyl)
–	–	> 3000 nM	–	> 10000 nM	> 10000 nM	> 3000 nM	> 10000 nM	–	–	–	–	–	–	–	CC(C)C[C@H](NC(=O)[C@H](CCCNC(=N)N)NC(=O)[C@H](Cc1ccc(O)cc1)NC(=O)CCCCCCC(=O)N[C@@H](Cc1ccc(O)cc1)C(=O)N[C@@H](CCCNC(=N)N)C(=O)N[C@@H](CC(C)C)C(=O)N[C@@H](C)C(=O)N[C@@H](Cc1ccc(O)cc1)C(N)=O)C(=O)N[C@@H](C)C(=O)N[C@@H](Cc1ccc(O)cc1)C(N)=O (I: YRLAY-NH2 / II: YRLAY-NH2; linker I:N-II:N via Suberoyl)

More lines, now with the values behind:

Compound	EC50 [1]	Intrinsic activity [2]	EC50 [3]	Intrinsic activity [4]	Ki [5]	Ki [6]	Ki [7]	Ki [8]	Ki [9]	EC50 ([1]; cho)	EC50 ([3]; hek293)	Ki ([5]; mcf7)	Ki ([6]; cho)	Ki ([7]; cho)	Ki [10]
CC[C@H](C)[C@H](N)C(=O)N[C@H]1CCC(=O)NC[C@@H](C(=O)N[C@@H](Cc2ccc(O)cc2)C(=O)N[C@@H](CCCN=C(N)N)C(=O)N[C@@H](CC(C)C)C(=O)N[C@@H](CCCN=C(N)N)C(=O)N[C@@H](Cc2ccc(O)cc2)C(N)=O)NC(=O)[C@@H]2CCCN2C(=O)[C@H](NC(=O)[C@@H](N)[C@@H](C)CC)CCC(=O)NC[C@H](C(=O)N[C@@H](Cc2ccc(O)cc2)C(=O)N[C@@H](CCCN=C(N)N)C(=O)N[C@@H](CC(C)C)C(=O)N[C@@H](CCCN=C(N)N)C(=O)N[C@@H](Cc2ccc(O)cc2)C(N)=O)NC(=O)[C@@H]2CCCN2C1=O	–	0.62	–	1.01	–	–	–	–	–	–	–	–	–	–	–
CC(C)C[C@H](NC(=O)[C@H](CCCNC(=N)N)NC(=O)[C@H](Cc1ccc(O)cc1)NC(=O)[C@@H](N)CCCC[C@H](N)C(=O)N[C@@H](Cc1ccc(O)cc1)C(=O)N[C@@H](CCCNC(=N)N)C(=O)N[C@@H](CC(C)C)C(=O)N[C@@H](CCCNC(=N)N)C(=O)N[C@@H](Cc1ccc(O)cc1)C(N)=O)C(=O)N[C@@H](CCCNC(=N)N)C(=O)N[C@@H](Cc1ccc(O)cc1)C(N)=O	18 nM	0.78	19 nM	1.07	930 nM	950 nM	2.3 nM	2100 nM	17 nM	–	–	–	–	–	–
CCC(=O)N[C@H](CCCC[C@@H](N)C(=O)N[C@H](Cc1ccc(O)cc1)C(=O)N[C@H](CCCNC(=N)N)C(=O)N[C@H](CC(C)C)C(=O)N[C@H](CCCNC(=N)N)C(=O)N[C@H](Cc1ccc(O)cc1)C(N)=O)C(=O)N[C@@H](Cc1ccc(O)cc1)C(=O)N[C@@H](CCCNC(=N)N)C(=O)N[C@@H](CC(C)C)C(=O)N[C@@H](CCCNC(=N)N)C(=O)N[C@@H](Cc1ccc(O)cc1)C(N)=O	–	0.7	–	0.98	–	–	–	400 nM	–	59 nM	27 nM	290 nM	750 nM	2.8 nM	–
CC(C)C[C@H](NC(=O)[C@H](CCCNC(=N)N)NC(=O)[C@H](Cc1ccc(O)cc1)NC(=O)C(N)CCCCC(N)C(=O)N[C@@H](Cc1ccc(O)cc1)C(=O)N[C@@H](CCCNC(=N)N)C(=O)N[C@@H](CC(C)C)C(=O)N[C@@H](CCCNC(=N)N)C(=O)N[C@@H](Cc1ccc(O)cc1)C(N)=O)C(=O)N[C@@H](CCCNC(=N)N)C(=O)N[C@@H](Cc1ccc(O)cc1)C(N)=O (some centres undefined)	–	–	–	–	–	–	1.06 nM	–	–	–	–	–	–	–	–
CC(C)C[C@H](NC(=O)[C@H](C)NC(=O)[C@H](Cc1ccc(O)cc1)NC(=O)CCCCCCC(=O)N[C@@H](Cc1ccc(O)cc1)C(=O)N[C@@H](C)C(=O)N[C@@H](CC(C)C)C(=O)N[C@@H](CCCNC(=N)N)C(=O)N[C@@H](Cc1ccc(O)cc1)C(N)=O)C(=O)N[C@@H](CCCNC(=N)N)C(=O)N[C@@H](Cc1ccc(O)cc1)C(N)=O (I: YALRY-NH2 / II: YALRY-NH2; linker I:N-II:N via Suberoyl)	> 3000 nM	–	> 3000 nM	–	> 3000 nM	> 10000 nM	> 3000 nM	550 nM	–	–	–	–	–	–	–
CC[C@H](C)[C@H](N)C(=O)N[C@H]1CCC(=O)NC[C@@H](C(=O)N[C@@H](Cc2ccc(O)cc2)C(=O)N[C@@H](CCCN=C(N)N)C(=O)N[C@@H](CC(C)C)C(=O)N[C@@H](CCCN=C(N)N)C(=O)N[C@@H](Cc2ccc(O)cc2)C(N)=O)NC(=O)[C@@H]2CCCN2C(=O)[C@@H](NC(=O)[C@@H](N)[C@@H](C)CC)CCC(=O)NC[C@@H](C(=O)N[C@@H](Cc2ccc(O)cc2)C(=O)N[C@@H](CCCN=C(N)N)C(=O)N[C@@H](CC(C)C)C(=O)N[C@@H](CCCN=C(N)N)C(=O)N[C@@H](Cc2ccc(O)cc2)C(N)=O)NC(=O)[C@@H]2CCCN2C1=O	–	–	–	–	–	–	–	–	–	8.5 nM	5.5 nM	–	–	1.6 nM	1.3 nM
